Test results: ChEMBL document CHEMBL4477178, “Biflorin, Isolated from the Flower Buds of Syzygium aromaticum L., Suppresses LPS-Induced Inflammatory Mediators via STAT1 Inactivation in Macrophages and Protects Mice from Endotoxin Shock” (J Nat Prod, 2016)
Active and inactive are the calls of the source. No cut-off for these calls is given here.

Columns and labels:
[1] = tested on: Peritoneal macrophage; experiment: Antiinflammatory activity in C57BL/6 mouse peritoneal macrophages assessed as inhibition of LPS-induced nitric oxide production at 60 uM preincubated for 1 hr followed by LPS challenge for 48 hrs by Griess assay; type: functional; details: C57BL/6, Peritoneal macrophage
How it was run: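 Thioglycolate-elicited C57BL/6 mouse peritoneal macrophages, plated at 5 × 10^5 cells/mL and incubated overnight. Compound given at 15, 30 or 60 μM for 1 h, then LPS 10 μg/mL. Medium mixed 1:1 with Griess reagent for 10 min at room temperature, absorbance read at 540 nm, nitrite quantified against a NaNO2 standard. L-NIL 20 μM as positive control; three independent experiments.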

[2] = tested on: RAW264.7; experiment: Antiinflammatory activity in mouse RAW264.7 cells assessed as inhibition of LPS-induced iNOS mRNA expression at 60 uM after 2 to 12 hrs by qRT-PCR method; type: functional, cell-based
How it was run: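 RAW 264.7 stimulated with LPS 10 ng/mL with or without 60 μM for 2, 4, 6 and 12 h. Total RNA (1 μg) reverse-transcribed with MuLV RT and random primer; SYBR green real-time qPCR with gene-specific primers, triplicate Ct normalized to β-actin. Mean ± SD, three independent experiments.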

[3] = tested on: Peritoneal macrophage; experiment: Antiinflammatory activity in C57BL/6 mouse peritoneal macrophages assessed as inhibition of LPS-induced PGE2 production at 60 uM preincubated for 1 hr followed by LPS challenge for 48 hrs by ELISA method; type: functional; details: C57BL/6, Peritoneal macrophage
[4] = molecular target: T1, Signal transducer and activator of transcription 1 (Mus musculus) (UniProt P42225); experiment: Inhibition of LPS-induced STAT1 phosphorylation at S727 in mouse RAW264.7 cells at 15 to 60 uM preincubated for 1 hr followed by LPS challenge for 15 mins by Western blot analysis; type: cell-based
T1 sequence (whole entry): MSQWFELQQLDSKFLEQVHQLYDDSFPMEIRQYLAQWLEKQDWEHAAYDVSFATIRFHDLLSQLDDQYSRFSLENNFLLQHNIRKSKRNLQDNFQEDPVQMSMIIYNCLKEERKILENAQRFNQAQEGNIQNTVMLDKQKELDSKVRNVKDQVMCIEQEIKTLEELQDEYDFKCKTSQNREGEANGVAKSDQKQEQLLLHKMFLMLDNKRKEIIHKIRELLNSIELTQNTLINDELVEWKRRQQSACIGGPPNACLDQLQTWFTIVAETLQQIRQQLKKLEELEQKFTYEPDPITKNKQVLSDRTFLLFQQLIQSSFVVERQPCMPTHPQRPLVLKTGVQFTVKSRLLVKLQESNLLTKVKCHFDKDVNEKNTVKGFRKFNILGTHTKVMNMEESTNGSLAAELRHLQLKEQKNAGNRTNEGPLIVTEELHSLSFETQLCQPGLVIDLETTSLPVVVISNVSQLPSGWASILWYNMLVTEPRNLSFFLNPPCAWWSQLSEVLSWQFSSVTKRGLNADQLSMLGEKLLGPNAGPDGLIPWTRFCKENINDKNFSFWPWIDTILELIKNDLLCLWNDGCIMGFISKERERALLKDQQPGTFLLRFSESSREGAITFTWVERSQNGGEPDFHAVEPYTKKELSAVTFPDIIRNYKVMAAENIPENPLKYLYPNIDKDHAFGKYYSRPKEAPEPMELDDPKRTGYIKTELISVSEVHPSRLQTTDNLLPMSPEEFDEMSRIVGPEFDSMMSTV
How it was run: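 RAW 264.7 pretreated 1 h at 15, 30 or 60 μM, then LPS 10 ng/mL: 120 min for p-STAT1 Y701, 15 min for p-STAT1 S727, 120 min for p-STAT3 Y705. Western blot with phospho-specific and total STAT1/STAT3 antibodies, β-actin control; three independent experiments.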

[5] = molecular target: T1, Signal transducer and activator of transcription 1 (Mus musculus); experiment: Inhibition of LPS-induced STAT1 phosphorylation at S727 in C57BL/6 mouse peritoneal macrophages at 15 to 60 uM preincubated for 1 hr followed by LPS challenge for 30 mins by Western blot analysis
How it was run: (§1)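 Thioglycolate-elicited C57BL/6 peritoneal macrophages pretreated 1 h at 15, 30 or 60 μM, then LPS 10 μg/mL: 120 min for p-STAT1 Y701, 30 min for p-STAT1 S727, 60 min for p-STAT3 Y705. Western blot with phospho-specific and total STAT antibodies, β-actin control; three independent experiments.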

[6] = molecular target: Signal transducer and activator of transcription 3 (Mus musculus) (UniProt P42227); experiment: Inhibition of LPS-induced STAT3 phosphorylation at Y705 in C57BL/6 mouse peritoneal macrophages at 15 to 60 uM preincubated for 1 hr followed by LPS challenge for 60 mins by Western blot analysis; how it was run: as §1
[7] = molecular target: MAP kinase p38 (Mus musculus) (UniProt P47811+O08911+Q9WUI1+Q9Z1B7); experiment: Inhibition of LPS-induced p38 MAPK phosphorylation in mouse RAW264.7 cells preincubated for 1 hr followed by LPS challenge for 30 mins by Western blot analysis; type: cell-based
How it was run: (§2)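 RAW 264.7 pretreated 1 h at 15, 30 or 60 μM, then LPS 10 ng/mL for 30 min. Lysates Western-blotted for p-p38, p38, p-JNK, JNK, p-ERK, ERK with β-actin control; ECL, densitometry. Three independent experiments.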

[8] = tested on: RAW264.7; experiment: Inhibition of LPS-induced JNK phosphorylation in mouse RAW264.7 cells at 15 to 60 uM preincubated for 1 hr followed by LPS challenge for 30 mins by Western blot analysis; type: cell-based; how it was run: as §2
[9] = tested on: Mus musculus; experiment: Inhibition of LPS-induced iNOS mRNA expression in C57BL/6 mouse liver at 10 mg/kg, ip pretreated for 1 hr followed by LPS challenge for 6 hrs by qRT-PCR method; type: functional, organism-based
How it was run: (§3)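 Male C57BL/6 mice given 10 mg/kg i.p. or vehicle 1 h before LPS (Salmonella enterica, 25 mg/kg i.p.); liver collected 6 h after LPS, frozen at −80 °C. Liver mRNA by SYBR qRT-PCR normalized to β-actin; protein by Western blot for p-STAT1 (Y701, S727). Eight mice per group; mean ± SD.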

[10] = tested on: Mus musculus; experiment: Inhibition of LPS-induced COX-2 mRNA expression in C57BL/6 mouse liver at 10 mg/kg, ip pretreated for 1 hr followed by LPS challenge for 6 hrs by qRT-PCR method; type: functional, organism-based; how it was run: as §3
[11] = tested on: Mus musculus; experiment: Inhibition of LPS-induced TNF-alpha mRNA expression in C57BL/6 mouse liver at 10 mg/kg, ip pretreated for 1 hr followed by LPS challenge for 6 hrs by qRT-PCR method; type: functional, organism-based; how it was run: as §3
[12] = tested on: Rattus norvegicus; experiment: Antiinflammatory activity in Sprague-Dawley rat assessed as inhibition of croton oil-induced ear edema at 15 mg/kg, ip administered 1 hr before croton oil challenge measured after 3 hrs post challenge relative to control; type: functional
How it was run: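 Male SD rats given compound i.p. (5, 10 or 15 mg/kg) 1 h before topical croton oil (5% in 100 μL acetone) on the inner right ear; the left ear received acetone alone. After 3 h, rats were killed and 6 mm ear punches were taken and measured for thickness. Inhibition calculated relative to the croton-oil-only group; seven rats per group.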

Chain of Signal transducer and activator of transcription 3 (Mus musculus) (P42227 whole entry): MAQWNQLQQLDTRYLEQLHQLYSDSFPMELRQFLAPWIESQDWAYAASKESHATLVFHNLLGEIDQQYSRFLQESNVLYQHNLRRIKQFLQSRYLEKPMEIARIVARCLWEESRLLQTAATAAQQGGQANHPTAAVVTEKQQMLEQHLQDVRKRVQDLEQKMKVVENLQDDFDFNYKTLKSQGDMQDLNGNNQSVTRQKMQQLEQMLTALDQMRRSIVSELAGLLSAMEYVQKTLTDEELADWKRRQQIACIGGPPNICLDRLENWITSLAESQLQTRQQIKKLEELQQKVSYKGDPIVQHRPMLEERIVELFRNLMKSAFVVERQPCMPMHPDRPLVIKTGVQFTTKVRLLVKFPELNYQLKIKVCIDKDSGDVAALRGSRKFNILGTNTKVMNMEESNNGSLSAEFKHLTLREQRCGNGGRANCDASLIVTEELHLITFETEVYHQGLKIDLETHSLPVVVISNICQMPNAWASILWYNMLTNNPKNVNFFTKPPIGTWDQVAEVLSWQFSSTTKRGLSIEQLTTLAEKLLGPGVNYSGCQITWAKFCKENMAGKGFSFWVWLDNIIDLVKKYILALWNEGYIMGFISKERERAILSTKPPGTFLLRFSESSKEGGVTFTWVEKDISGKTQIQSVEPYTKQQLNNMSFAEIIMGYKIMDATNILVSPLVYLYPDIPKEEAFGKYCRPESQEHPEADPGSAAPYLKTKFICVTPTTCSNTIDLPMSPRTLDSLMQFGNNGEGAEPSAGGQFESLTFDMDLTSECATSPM

`Cc1cc(=O)c2c(O)c([C@@H]3O[C@H](CO)[C@@H](O)[C@H](O)[C@H]3O)c(O)cc2o1` [BIFLORIN] was tested, and the inhibition at 60 µM [1] was 55.9%, the inhibition [2] was “Active” and the inhibition at 60 µM [3] was 42.2%. The inhibition [4] was “Active”, the inhibition [5] was “Active” and the inhibition [6] was “Active”. The inhibition [7] was “Dose-dependent effect”, the inhibition [8] was “inactive” and the inhibition [9] was “Active”. The inhibition [10] was “Active”, the inhibition [11] was “Active” and the inhibition in vivo at 15 mg/kg [12] was 74.7%.
